Measured values published in ChEMBL document CHEMBL1131442 (J Med Chem, 1998).

Assays:
[1] = biological target: Cannabinoid receptor 2 (Mus musculus, UniProt P47936); assay: Binding affinity towards Cannabinoid receptor 2 from mouse spleen membranes using 0.8 nM [3H]CP-55940 as radioligand; type: tissue-based
Procedure, shortened: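 Mouse spleen membranes, no PMSF pretreatment (amidase absent). Each well held ~30 μg membrane in TME (25 mM Tris-HCl, 5 mM MgCl2, 1 mM EDTA, pH 7.4) with 0.1% fatty acid-free BSA, 0.8 nM [3H]CP-55,940 and varied analogue concentrations, 1 h. Bound ligand was collected on GF/C filters and counted by scintillation.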

[2] = biological target: T1, Cannabinoid receptor 1 (Rattus norvegicus, UniProt P20272); assay: Binding affinity towards cannabinoid receptor 1 from rat forebrain membranes in the absence of phenylmethanesulfonylfluoride (PMSF) using 0.8 nM [3H]CP-55940 as radioligand; design: species or system Membrane
Procedure, shortened: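 Rat forebrain membranes were used without PMSF treatment. Bound ligand was separated by filtration and counted by scintillation. IC50 from nonlinear regression was converted to Ki by Cheng–Prusoff.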

[3] = biological target: T1, Cannabinoid receptor 1; assay: Binding affinity towards cannabinoid receptor 1 from rat forebrain membranes in the presence of phenylmethanesulfonylfluoride (PMSF) using 0.8 nM [3H]CP-55940 as radioligand; design: species or system Membrane
[4] = species on record: Rattus norvegicus; assay: Effective concentration required for stimulation of [35S]GTP-gamma-S, binding in rat microsomal membranes; type: functional
Procedure, shortened: (§1)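 Rat brain membranes (cerebellum removed) were sucrose-gradient purified. Membrane (40–50 μg protein) was incubated 1 h at 30 °C in 10 mM Tris, 100 mM NaCl, 5 mM MgCl2, 0.1% BSA with GDP, [35S]GTPγS and eight analogue concentrations. Nonspecific binding was defined with 10 μM GTPγS, and buffer alone set the baseline. Bound label was collected on GF/B filters and counted. Two experiments were run, each point in […].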

[5] = species on record: Rattus norvegicus; assay: Maximal stimulation of [35S]GTP-gamma-S, binding in rat microsomal membranes expressed as Emax; type: functional; procedure, shortened: as §1
[6] = species on record: Rattus norvegicus; assay: Effective concentration required for stimulation of [35S]GTP-gamma-S, binding in rat microsomal membranes expressed as log EC50; type: functional; procedure, shortened: as §1

T1 sequence (P20272 whole entry): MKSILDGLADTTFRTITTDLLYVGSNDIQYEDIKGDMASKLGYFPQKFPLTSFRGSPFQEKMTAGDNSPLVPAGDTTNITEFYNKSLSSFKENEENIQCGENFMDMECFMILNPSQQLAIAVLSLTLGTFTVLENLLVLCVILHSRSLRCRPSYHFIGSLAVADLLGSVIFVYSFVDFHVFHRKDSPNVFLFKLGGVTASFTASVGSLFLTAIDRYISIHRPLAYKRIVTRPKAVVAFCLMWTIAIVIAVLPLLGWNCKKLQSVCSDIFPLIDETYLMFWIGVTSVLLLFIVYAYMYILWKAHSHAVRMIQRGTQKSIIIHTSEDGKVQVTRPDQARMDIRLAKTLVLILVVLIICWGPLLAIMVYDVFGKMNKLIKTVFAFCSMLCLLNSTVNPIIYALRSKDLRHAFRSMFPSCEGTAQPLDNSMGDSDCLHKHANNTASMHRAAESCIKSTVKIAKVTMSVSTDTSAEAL
Cannabinoid receptor 2, sequence (P47936 whole entry): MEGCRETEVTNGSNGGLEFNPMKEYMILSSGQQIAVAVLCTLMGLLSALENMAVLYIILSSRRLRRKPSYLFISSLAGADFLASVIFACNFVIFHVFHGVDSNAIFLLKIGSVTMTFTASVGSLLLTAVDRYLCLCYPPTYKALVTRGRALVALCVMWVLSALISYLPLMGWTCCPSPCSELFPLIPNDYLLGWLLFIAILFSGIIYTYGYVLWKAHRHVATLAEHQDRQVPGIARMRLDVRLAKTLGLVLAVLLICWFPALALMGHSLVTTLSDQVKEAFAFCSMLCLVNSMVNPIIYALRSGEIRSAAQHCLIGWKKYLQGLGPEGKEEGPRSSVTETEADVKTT

How did the Ki [1] turn out when `CCCCC/C=C\C/C=C\C/C=C\C/C=C\CCCC(=O)NC(C)CC` (stereo not drawn) was run?
The Ki was 2.2 µM.

What about the Ki [2] of the same compound?
The Ki was 158 nM.

And the Ki [3]?
The Ki was 83.2 nM.

How did the Ki [1] turn out when `CCCCC/C=C\C/C=C\C/C=C\C/C=C\CCCC(=O)NCC(F)(F)F` was run?
Its Ki is 0.718 µM.

And the Ki [2]?
The Ki was 2380 nM.

What about the Ki [3] of the same compound?
Its Ki is 36.2 nM.

What does the source list for `Cc1c(C(=O)c2cccc3ccccc23)c2cccc3c2n1[C@H](CN1CCOCC1)CO3` [WIN-552122]?
EC50 [4]: 180 nM; Emax [5]: 150%

How did the Ki [1] turn out when `CCCCC/C=C\C/C=C\CCCCCCCC(=O)NCCO` [LINOLEOYLETHANOLAMIDE] was run?
The Ki was 25 µM.

`CCCCC/C=C\C/C=C\C/C=C\C/C=C\CCCC(=O)NC(C)(C)C` was tested. Which Ki [1] did it give?
Its Ki is 1.14 µM.

What about the Ki [2] of the same compound?
The Ki was 105 nM.

And the Ki [3]?
The Ki was 51.2 nM.

For `CCCCC/C=C\C/C=C\C/C=C\C/C=C\CCCC(=O)N[C@H](C)CC`, which Ki [1] is on record?
Its Ki is 1.33 µM.

And the Ki [2]?
Its Ki is 143 nM.

And the Ki [3]?
The Ki was 73.6 nM.

Which Ki [1] does the source give for `C#CCNC(=O)CCC/C=C\C/C=C\C/C=C\C/C=C\CCCCC` here?
Its Ki is 0.29 µM.

And the EC50 [4]?
The EC50 was 100 nM.

What about the Emax [5] of the same compound?
The Emax was 143%.

And the Ki [2]?
Its Ki is 4900 nM.

What about the Ki [3] of the same compound?
Its Ki is 10.8 nM.

And the EC50 [6]?
Its EC50 is 20 mM.

Which Ki [1] does the source give for `CCCCC/C=C\C/C=C\C/C=C\C/C=C\CCCC(=O)NC[C@@H](C)O` here?
Its Ki is 1.79 µM.

What about the Ki [2] of the same compound?
The Ki was 630 nM.

What about the Ki [3] of the same compound?
Its Ki is 130 nM.

Which Ki [1] does the source give for `CCCCCCCC/C=C\CCCCCCCC1=NCCO1` here?
Its Ki is 31 µM.

What about the Ki [2] of the same compound?
The Ki was 14000 nM.

With `CCCCC/C=C\C/C=C\C/C=C\C/C=C\CCCC(=O)NCCCCl` as the compound, how does the Ki [1] read?
Its Ki is 0.193 µM.

And the Ki [2]?
The Ki was 387 nM.

What about the Ki [3] of the same compound?
Its Ki is 25.6 nM.

For `CCCCC/C=C\C/C=C\C/C=C\C/C=C\CCCC(=O)N[C@@H](C)CO`, which Ki [1] is on record?
The Ki was 8.22 µM.

`CCCCCCCC/C=C\CCCCCCCC(=O)N[C@H](C)CO` was tested. Which Ki [1] did it give?
The Ki was 26 µM.

What about the Ki [2] of the same compound?
The Ki was 33000 nM.

And the Ki [3]?
Its Ki is 19000 nM.

Which results are given for `CCCCC/C=C\C/C=C\C/C=C\C/C=C\CCCC(=O)NCC(C)C`?
Ki [1]: 0.84 µM; Ki [2]: 98.1 nM; Ki [3]: 90.2 nM

`CCCCC/C=C\C/C=C\C/C=C\C/C=C\CCCC(=O)N[C@@H](C)CC` was tested. Which Ki [1] did it give?
Its Ki is 3.2 µM.

And the Ki [3]?
The Ki was 287 nM.

What does the source list for `C=CCNC(=O)CCC/C=C\C/C=C\C/C=C\C/C=C\CCCCC`?
Ki [1]: 0.226 µM; Ki [2]: 2980 nM; Ki [3]: 9.91 nM

`CCCCC/C=C\C/C=C\C/C=C\C/C=C\CCCCNC(=O)COC(C)=O` was tested. Which Ki [1] did it give?
The Ki was > 10 µM.

And the Ki [2]?
The Ki was 419 nM.

How did the Ki [1] turn out when `CCCCC/C=C\C/C=C\CCCCCCCC(=O)N[C@H](C)CO` was run?
Its Ki is 21 µM.

What about the Ki [2] of the same compound?
Its Ki is 21000 nM.

And the Ki [3]?
Its Ki is 21000 nM.

What does the source list for `CCCCC/C=C\C/C=C\C/C=C\C/C=C\CCCC(=O)NC[C@H](C)O`?
Ki [1]: 0.771 µM; Ki [2]: 110 nM; Ki [3]: 35.6 nM

`CCCCC/C=C\C/C=C\C/C=C\C/C=C\CCCC1=N[C@H](C)CO1` was tested. Which Ki [1] did it give?
The Ki was 6800 µM.

And the Ki [2]?
Its Ki is 679 nM.

Which Ki [1] does the source give for `CCCCC/C=C\C/C=C\C/C=C\C/C=C\CCCC(=O)NCCF` here?
The Ki was 0.908 µM.

And the Ki [2]?
The Ki was 4640 nM.

What about the Ki [3] of the same compound?
The Ki was 26.7 nM.

For `CCCCC/C=C\C/C=C\C/C=C\C/C=C\CCCC(=O)NCCCl`, which Ki [1] is on record?
Its Ki is 0.195 µM.

What about the EC50 [4] of the same compound?
The EC50 was 420 nM.

What about the Emax [5] of the same compound?
Its Emax is 162%.

What about the Ki [2] of the same compound?
Its Ki is 3400 nM.

What about the Ki [3] of the same compound?
Its Ki is 5.29 nM.

For `CCCCCCCC/C=C\CCCCCCCC(=O)NCCO` [OLEOYLETHANOLAMIDE], which Ki [1] is on record?
Its Ki is 31 µM.

And the Ki [2]?
Its Ki is 44000 nM.

`CCCCC/C=C\C/C=C\C/C=C\C/C=C\CCCC(=O)N[C@H](C)CO` [METHANANDAMIDE] was tested. Which Ki [1] did it give?
Its Ki is 0.868 µM.

What about the EC50 [4] of the same compound?
The EC50 was 330 nM.

And the Emax [5]?
Its Emax is 148%.

Which EC50 [4] does the source give for `CCCCCCC(C)(C)c1ccc([C@@H]2C[C@H](O)CC[C@H]2CCCO)c(O)c1` [CP-55940] here?
Its EC50 is 100 nM.

And the Emax [5]?
Its Emax is 145%.

What about the EC50 [6] of the same compound?
Its EC50 is 20 mM.

With `CCCCC/C=C\C/C=C\CCCCCCCC1=NCCO1` as the compound, how does the Ki [1] read?
The Ki was 20 µM.
